{"data": "Assay results of several laboratories", "target": "Receptor-interacting serine/threonine-protein kinase 2 (RIPK2, Homo sapiens, UniProt O43353)", "note": "Lines come from different studies, so protocols differ."}
{"SMILES": "CC(C)S(=O)(=O)c1ccc2nccc(Nc3ccc4sc(C5CCCC5)nc4c3)c2c1", "read-out": "enzyme activity", "mode": "inhibitor", "tested at": "1 µM", "measurement": "activity vs control", "result": "2.5%"}
{"SMILES": "CCCCC(=O)Nc1ccc(-c2ccc3ncn(CCC)c(=O)c3c2)cn1", "read-out": "binding", "method": "competition with immobilised ligand", "tested at": "0.5 µM", "measurement": "remaining binding", "result": "98%"}
{"SMILES": "C#Cc1cc(-c2cc(Nc3nc(N[C@@H](C)c4ccc(F)cn4)ncc3Cl)n[nH]2)ccc1C=O", "read-out": "enzyme activity", "mode": "inhibitor", "tested at": "0.2 µM", "measurement": "inhibition", "result": "14.7%"}
{"SMILES": "COc1ccc2oc(-c3ccc4nc(N)oc4c3)c/c(=N\\c3ccccc3NC(=O)CCN)c2c1", "read-out": "binding", "tested at": "1 µM", "measurement": "remaining binding", "result": "112%"}
{"SMILES": "Cc1ccc(NC(=O)c2ccnc(C(F)(F)F)c2)cc1-c1cc(OCCO)nc(N2CCOCC2)c1", "read-out": "binding", "method": "competition with immobilised ligand", "tested at": "1 µM", "measurement": "remaining binding", "result": "63%"}
{"SMILES": "C=CC(=O)N1CCC([C@@H]2CCNc3c(C(N)=O)c(-c4ccc(Oc5ccccc5)cc4)nn32)CC1", "read-out": "enzyme activity", "mode": "inhibitor", "tested at": "1 µM", "measurement": "inhibition", "result": "96%"}
{"SMILES": "COc1ccc2[nH]c3c4[nH]c5ccc(OC)cc5c4c4c(c3c2c1)C(=O)NC4=O", "read-out": "binding", "method": "competition with immobilised ligand", "tested at": "1 µM", "measurement": "remaining binding", "result": "60%"}
{"SMILES": "CO[C@@H]1[C@H](N(C)C(=O)c2ccccc2)C[C@H]2O[C@]1(C)n1c3ccccc3c3c4c(c5c6ccccc6n2c5c31)C(=O)NC4", "read-out": "enzyme activity", "mode": "inhibitor", "tested at": "1 µM", "measurement": "inhibition", "result": "0%"}
